Measured values as given in PubChem BioAssay.
Activity calls are given as the source filed them.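 How the source made its calls: active means duplicate-averaged activation above buffer control mean plus 5 SD of those controls; inactive means the rest.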

test: thallium flux activation in parental CHO cells, counter-screen for KCNQ1 potentiator project (AID 493006); settings: parental CHO-K1 cells, FluxOR thallium flux, at 10 µM; stronger effect = higher value;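 on activation: fluorescence ratio of max minus min over baseline after K+ and Tl+ depolarization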
In short: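 Material: parental CHO-K1 cells, FluxOR dye-loaded; Also added: Potassium/thallium depolarization pulse; Schedule: overnight 37 °C plating, 90 min dye, 20 min dark compound; Signal: kinetic FluxOR fluorescence, 10 s baseline, 110 s after stimulus.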

SMILES | outcome | activation
CN1C=CC=C/C1=C1\SC(=S)N(Cc2ccccc2)C1=O | inactive | –
CCOc1ccc(NC(=O)CN(C)C(=O)C2CCN(c3ncnc4sc(C)c(C)c34)CC2)cc1OCC | inactive | –
CC1=NN(C(=O)c2csc(C)c2C)C(O)(C(F)(F)F)C1 (stereo not given) | inactive | –
COc1ccc(C(=O)O/N=C(\N)Cc2ccc(Cl)cc2Cl)cc1OC | inactive | –
O=C(NCC1CCCO1)c1ccccc1OCc1ccc(F)cc1 (stereo not given) | inactive | –
Cc1ccc(S(=O)(=O)N(C)c2nc3ccccc3[nH]c2=S)cc1 | inactive | –
CC1=CC(=O)C=C(C)C1=NOS(=O)(=O)c1ccccc1 | inactive | –
CCOc1ccccc1NC(=O)C(=O)CC(=O)c1cccc(OC)c1 | – | 216% (active)
O=C(CN(Cc1ccccc1Cl)C(=O)c1csnn1)NC1CCCC1 | inactive | –
Oc1c(N=NC(=S)Nc2ccccc2F)c2ccccc2n1Cc1ccccc1 | – | 143% (active)
Fc1ccc(NC(=S)N/N=C/c2ccc(F)c(F)c2)c(F)c1 | inactive | –
CCC1(c2ccc(Cl)cc2)NC(=S)N(c2ccc(C)c(C)c2)N1 (stereo not given) | – | 706% (active)
O=C(Nc1nnc(-c2ccco2)o1)c1cccc(Cl)c1 | inactive | –
O=C(NC(=S)Nc1ccccc1F)c1ccc(Br)o1 | – | 230% (active)
COc1cccc(OCC(=O)NNC(=O)C(=O)Nc2ccc(OC)cc2OC)c1 | – | 172% (active)
COCCCn1c(=S)[nH]c2c(sc3ccccc32)c1=O | – | 176% (active)
CN(C)c1ccc(C(=O)Nc2nnc(C3=COCCO3)o2)cc1 | inactive | –
CCSc1nnc(NC(=O)[C@H](C)NC(=O)c2ccccc2Cl)s1 | inactive | –
O=C(N/N=C/c1cccnc1)c1ccco1 | inactive | –
O=C(c1ccccc1)N1CCC(CC2CC(c3ccc(Cl)cc3)=NO2)(C(=O)NCC2CCCCC2)CC1 (stereo not given) | inactive | –

SMILES | outcome | activation
O=c1c2ccccc2[nH]c(=S)n1CCC1=CCCCC1 | – | 212% (active)
Cc1ccc(-c2nc(N)s[n+]2-c2ccccc2)cc1 | – | 187% (active)
CCn1c(O)c(N=NC2=NC(=O)CS2)c2ccccc21 | inactive | –
Cc1ccccc1-n1c(C)cc(/C=N/NC(=O)c2ccncc2)c1C | inactive | –
COc1cc(CNCCN2CCOCC2)ccc1OCc1ccc(Cl)cc1Cl | inactive | –
CN(C(=S)NC(=O)c1ccccc1)C1CCCCC1 | – | 228% (active)
CCc1ccc2[nH]c(O)c(N=Nc3nc(-c4ccccc4)cs3)c2c1 | – | 186% (active)
O=C(NC(=S)N1CCN(C/C=C/c2ccccc2)CC1)c1c(F)cccc1F | – | 139% (active)
O=C(COC(=O)C12CC3CC(CC(C3)C1)C2)NCCCc1ccccc1 | inactive | –
Cc1ccc(SCC2(O)CCN(S(=O)(=O)c3ccc(Cl)cc3)CC2)cc1 | inactive | –
O=C(NC(=S)N1CCCc2ccccc21)c1ccc([N+](=O)[O-])cc1 | – | 202% (active)
Cc1ccc(-c2nc3ccccc3o2)cc1NC(=S)NC(=O)c1cc2ccccc2o1 | inactive | –
O=C(CSc1nnc(SCc2cccc3ccccc23)s1)c1ccc2c(c1)OCO2 | – | 163% (active)
COCCn1c(=S)[nH]c2sc3c(c2c1=O)CCCC3 | – | 325% (active)
O=C(CC1C(=O)NCCN1Cc1cccc(F)c1)NCCCN1CCCC1=O (stereo not given) | inactive | –
O=C(NC(=S)Nc1cccc(Cl)c1N1CCCCC1)c1ccco1 | – | 156% (active)
CCCc1cc(=O)n2[nH]cc(-c3ccc(Cl)cc3)c2n1 | – | 168% (active)
Oc1oc(-c2cccc3ccccc23)nc1/C=N/c1nccs1 | inactive | –
O=c1c2ccccc2nc(-c2cccc(Cl)c2)n1O | – | 358% (active)
CCCCN1CNC(=S)N(c2ccccc2OCC)C1 | inactive | –
